The list is not random: actives were taken first. Their share in the collection is about 2.6%.
ERAP1 HTS inh: human ERAP1 aminopeptidase inhibitors, primary screen, biochemical, single point, plate reader; Endoplasmic reticulum aminopeptidase 1 (Homo sapiens), Q9NZ08; recombinant ERAP1, Leu-AMC fluorescence, 60 min; inhibition, % at 10.7 µM; 340,000 compounds, 0.15% hits;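 active = mean replicate inhibition of at least 30%, or all replicates individually reaching that 30% level; inactive = mean below 30% and not every replicate reaching it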
DENV2 CPE: inhibitors of DENV2 cytopathic effect, primary screen, cell-based, plate reader, single concentration; AID 651640, 2012; CPE inhibition, % at 9.99 µM; DENV2-infected cells, cytopathic effect rescue; 350,000 compounds, 1.7% hits; in the data active = CPE inhibition above about 20%, passing the limit was not always enough; tested in BHK-21 cells
F508del corr: F508del CFTR correction, initial screen, CFBE line, single point; CFBE cells, YFP halide quenching; stimulated with forskolin plus potentiator P3; % fluorescence drop versus neutral controls; activity (quench increase), % at 7.58 µM; AID 720511, 2013; 350,000 compounds, 0.36% hits;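 active = mean added fluorescence quench of at least 8% versus neutral control, with both replicates also reaching 8%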;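 note: cells transiently co-express mutant CFTR-F508del with the halide-sensitive YFP; corrector assay measuring rescue of mutant channel to the surface after 24 h compound exposure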
GSIS activator: GLuc luminescence reporter in INS-1E cells, primary screen for activators of glucose-dependent secretion of insulin; INS-1E GLuc reporter insulin secretion, 2-3 h; AID 743287, 2014; 370,000 compounds, 0.61% hits; activation, % at 16.6 µM;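 active = lowest replicate activation of at least 40%, so every replicate reaches that level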
miR122 inh: miR-122 Renilla sensor signal increase in Huh7, primary screen, miR-122 inhibitor project, cell-based, single point, plate reader | Huh7 miR-122 Renilla luciferase sensor, 48 h; neutral wells = 0, positive control = 100 | activation (reporter increase), % at 12.5 µM | 340,000 compounds, 0.3% hits;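 active = mean replicate activation score at least 90 and every replicate individually at or above 90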;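 note: higher luciferase means less miR-122 activity so hits act as miR-122 inhibitors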
E-sel inducer: E-selectin induction in HUVECs, primary screen, imaging, HUVEC, immunofluorescence imaging, single point. 260,000 compounds, 0.37% hits. normalized: neutral wells 0, TNF-alpha wells 100. activation, % at 7.58 µM. P16581;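 active = mean E-selectin-positive cell signal at least 10% of the positive control, reached in at least 60% of replicates, without over 20% cell loss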
Target sequence (P16581 whole entry, looked up): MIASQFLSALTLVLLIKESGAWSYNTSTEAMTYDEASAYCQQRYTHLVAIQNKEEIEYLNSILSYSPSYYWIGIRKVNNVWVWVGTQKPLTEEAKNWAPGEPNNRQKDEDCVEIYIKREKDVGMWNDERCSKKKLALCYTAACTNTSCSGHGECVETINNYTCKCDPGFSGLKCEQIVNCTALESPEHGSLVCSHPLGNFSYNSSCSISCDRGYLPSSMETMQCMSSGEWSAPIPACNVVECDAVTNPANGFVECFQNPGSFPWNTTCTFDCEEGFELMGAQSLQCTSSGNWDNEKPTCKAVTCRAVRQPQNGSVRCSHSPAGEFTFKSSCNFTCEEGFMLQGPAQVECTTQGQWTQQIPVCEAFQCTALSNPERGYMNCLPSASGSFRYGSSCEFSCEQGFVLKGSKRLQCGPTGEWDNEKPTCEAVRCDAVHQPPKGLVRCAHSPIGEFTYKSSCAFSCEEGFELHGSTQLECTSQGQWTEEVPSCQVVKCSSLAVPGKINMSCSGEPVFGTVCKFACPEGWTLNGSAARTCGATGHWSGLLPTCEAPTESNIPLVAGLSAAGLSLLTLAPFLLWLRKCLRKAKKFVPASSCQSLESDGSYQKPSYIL
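assay system = HUVEC, human umbilical vein endothelial cells | input = 3,000 HUVEC seeded per well | medium = EGM-2 growth medium on 0.1% gelatin-coated wells | dosing = one compound dose added by pin transfer | signal = immunofluorescence imaging | read-out basis = % PE-positive cells | control set = TNF-alpha, DMSO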
Hits are given with their value; i = inactive; ? = inconclusive; nt = not tested or not shown; ! = not active in a repeat.

SMILES | ERAP1 HTS inh | DENV2 CPE | F508del corr | GSIS activator | miR122 inh | E-sel inducer
CCCN(C)C[C@@H]1OCCCC[C@H](C)Oc2ccc(NC(=O)Cc3ccccc3)cc2C(=O)N([C@@H](C)CO)C[C@@H]1C | i | 35 | i | i | i | i
COc1ccc(C(O)(CCC(C)C)C(CN2CCOCC2)c2ccccc2)cc1 (stereo not drawn) | i | i | i | i | i | i
Cc1ccc(N=C2NC(=O)/C(=C\c3ccsc3)S2)c(C)c1 | i | 96 | i | nt | i | nt
COc1cc(C(=O)NCCOc2ccccc2)cc(OC)c1OC | i | i | i | nt | i | i
C[C@@H]1CN([C@@H](C)CO)C(=O)c2cccc(NC(=O)C3CC3)c2O[C@H]1CN(C)Cc1ccccc1 | i | i | i | i | i | 52
COc1ccc(C#Cc2ccc3c(c2)[C@@H]2[C@@H](CCN2C(=O)c2cccc(F)c2)[C@@H](CO)N3)cc1 | i | i | 8.7 | i | i | i
COc1ccc(S(=O)(=O)Nc2ccc3c(c2)C(=O)N([C@@H](C)CO)C[C@@H](C)[C@@H](CN(C)Cc2ccc(C(=O)O)cc2)OCCCC[C@H](C)O3)cc1 | i | 25.8 | i | i | i | i
CCOc1ccc2nc(NC(=O)CN3CCN(CC)CC3)sc2c1 | i | 44 | i | i | i | nt
CO[C@H]1CN(C)C(=O)c2ccc(NC(=O)c3cccc(Oc4ccccc4)c3)cc2OC[C@@H](C)NC[C@@H]1C | i | i | i | i | nt | i
COc1ccc2c3c(n(C)c2c1)[C@H](CO)N(C(=O)C1CCCC1)CC31CN(C)C1 | i | i | i | i | nt | i
COc1cc(OC)cc(-c2c(C#Cc3ccsc3)c3cc(-c4ccc(OC)c(F)c4)ccc3n2C)c1 | nt | i | i | i | i | i
C[C@@H]1CN([C@H](C)CO)C(=O)c2c(c3ccccc3n2C)-c2ccccc2CO[C@H]1CN(C)Cc1ccc2c(c1)OCCN2C | i | 28! | i | i | i | i
O=C(Cc1cccc2ccccc12)Nc1ccc(OC(F)F)c(Cl)c1 | i | i | nt | i | 94.0 | nt
Cc1ccc(S(=O)(=O)c2nnn3c2nc(N2CCOCC2)c2ccccc23)cc1C | i | 25 | i | i | nt | nt
COc1cc2c(cc1OC)-c1cc(Nc3ccccc3C)nc(=O)n1CC2 | i | i | i | 53 | i | nt
C[C@@H]1CN([C@@H](C)CO)C(=O)c2cccc(NS(=O)(=O)c3ccc(F)cc3)c2O[C@@H]1CN(C)Cc1ccc(Oc2ccccc2)cc1 | nt | nt | i | i | i | i
C[C@@H]1CCCCO[C@H](CN(C)C(=O)Nc2ccc(C(F)(F)F)cc2)[C@H](C)CN([C@@H](C)CO)C(=O)c2cc(NC(=O)Nc3ccc(C(F)(F)F)cc3)ccc2O1 | nt | 30 | i | i | i | i
Cc1cc(C(=O)Nc2c(C)cccc2C)n(-c2ccccc2)n1 | i | i | i | i | i | i
COc1ccc(NC(=O)N(C)C[C@H]2Oc3ccc(NC(=O)CCN4CCOCC4)cc3C(=O)N([C@H](C)CO)C[C@@H]2C)cc1 | i | 51.5! | i | i | i | i
CC(C)CCC(O)(c1ccccc1)C(CN1CCOCC1)c1ccccc1 (stereo not drawn) | i | 29.8 | i | i | nt | nt
O=C(CC1CC1)N1CC2(C1)[C@@H](c1ccccc1)[C@@H](CO)N2C(=O)c1cnccn1 | i | 32 | i | i | nt | i
CC1(C)C[C@H]2C3=CCC4[C@@]5(C)CC[C@H](O)[C@](C)(CO)C5CC[C@@]4(C)[C@]3(C)CC[C@@]2(C)[C@H](O)[C@@H]1O (stereo partly drawn) | i | i | i | i | i | nt
C=C[C@@]1(C)CC(=O)[C@]2(O)[C@@]3(C)[C@@H](O)CCC(C)(C)[C@@H]3[C@H](O)[C@H](OC(C)=O)[C@@]2(C)O1 | i | i | i | 99 | i | i
N#Cc1cccc(NC(=O)Cc2ccsc2)c1 | i | i | i | i | nt | nt
O=C(C[C@H]1C=C[C@@H](NC(=O)C2CCOCC2)[C@H](CO)O1)NCC1CCCCC1 | i | i | i | i | nt | i
SMILES | ERAP1 HTS inh | DENV2 CPE | F508del corr | GSIS activator | miR122 inh | E-sel inducer
CCC(=O)N[C@@H]1CC[C@@H](CCn2cc(C3CC3)nn2)O[C@@H]1CO | i | i | i | i | nt | i
CN(C(=O)Nc1ccc(F)cc1)[C@H]1C[C@H]2c3[nH]c4ccccc4c3CCN2C(=O)[C@H]1CO | i | 43.9 | i | nt | i | nt
O=C1CCCN1C(=O)CSc1nnnn1-c1cccc(F)c1 | i | i | i | i | i | i
O=C(c1ccccc1)N1CC2(C1)[C@@H](c1ccccc1)[C@@H](CO)N2Cc1cccnc1 | nt | nt | nt | i | nt | nt
CC(C)NC(=O)N(C)C[C@@H]1Oc2ccc(NS(=O)(=O)c3cccs3)cc2CC(=O)N([C@@H](C)CO)C[C@H]1C | i | i | i | i | i | 28.5
Cc1ccc(S(=O)(=O)N[C@@H]2C=C[C@H](CC(=O)NC3CCCCC3)O[C@@H]2CO)cc1 | i | i | i | i | nt | i
CCCNC(=O)N1CC2(C1)[C@H](c1ccccc1)[C@H](CO)N2C(=O)C1CCCC1 | i | i | i | i | nt | i
O=C(CSc1nnnn1-c1cccc2ccccc12)NC(C(=O)O)(c1ccccc1)c1ccccc1 | i | i | i | i | nt | nt
CN1C(=O)c2cc(NC(=O)Nc3ccccc3)ccc2OC[C@H]2O[C@H](CC(=O)O)CC[C@H]21 | nt | i | nt | i | nt | i
C[C@@H]1CN([C@H](C)CO)C(=O)c2cc(N(C)C)ccc2O[C@@H](C)CCCCO[C@@H]1CN(C)C(=O)Cc1ccccc1 | i | i | i | i | i | i
CO[C@@H]1CN(C)C(=O)c2ccc(NC(=O)Nc3cc(F)ccc3F)cc2OC[C@H](C)N(C(=O)c2cnccn2)C[C@@H]1C | i | ? | i | i | nt | i
Cc1cccc(N=C2NC(=O)/C(=C/c3cccnc3)S2)c1 | i | i | i | 45 | nt | i
COc1ccc(S(=O)(=O)Nc2ccc3c(c2)C(=O)N([C@H](C)CO)C[C@@H](C)[C@@H](CN(C)Cc2ccc(C(=O)O)cc2)OCCCC[C@@H](C)O3)cc1 | i | i | i | i | i | i
O=C1NC(Cc2ccc(O)cc2)c2nc3ccc(Br)cc3c(=O)n2-c2cc3ccccc3cc21 (stereo not drawn) | i | i | 8.2 | nt | i | nt
Cc1noc(C)c1S(=O)(=O)Nc1ccc2c(c1)C(=O)N([C@@H](C)CO)C[C@H](C)[C@@H](CN(C)C(=O)Nc1ccccc1)O2 | i | 21 | i | i | i | i
